Data as given in ChEMBL document CHEMBL1773010, “Cytotoxic and apoptosis-inducing activities of limonoids from the seeds of Azadirachta indica (neem)” (J Nat Prod, 2011).
The source made the active and inactive calls. No cut-off for these calls is given here.

How the values were obtained:
A549 = test: Cytotoxicity against human A549 cells assessed as cell viability after 48 hrs by MTT assay; assay type: functional, cell-based; conditions: A549, 48 h
Outline: (§1)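 Cells seeded at 3 × 10^3 per well and exposed to compounds from 1 × 10^-4 to 1 × 10^-6 M for 48 h. MTT was then added for 3 h, formazan dissolved in 0.04 M HCl in 2-propanol, and absorbance read at 570 nm against 630 nm. IC50 is the concentration giving 50% growth inhibition, from triplicate assays.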

HL-60 [1] = test: Induction of apoptosis in human HL60 cells assessed as viable cells at 30 uM after 24 hrs using annexin-V FITC and PI staining by flow cytometry; assay type: functional; conditions: HL-60, 24 h, read-out: Activity
Outline: (§2)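 HL60 cells (1 × 10^5) exposed to 30 μM final compound for 8 or 24 h. Cells were washed in annexin-binding buffer, stained with annexin V-FITC and PI for 10 min, and analyzed by flow cytometry (FL1 and FL2). Quadrants: early apoptotic annexin+/PI−, late apoptotic double positive, necrotic annexin−/PI+. Values are means of three experiments.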

HL-60 [2] = test: Induction of apoptosis in human HL60 cells assessed as increase in cleaved caspase-3 level at 30 uM after 24 hrs by Western blot analysis; assay type: functional, cell-based
Outline: (§3)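 HL60 cells (4 × 10^5) exposed to 30 μM final compound for 8 and 24 h, then lysed. Total protein was run on 15% SDS-PAGE and transferred to PVDF. Membranes were probed overnight at 4 °C with antibodies to caspase-3, cleaved caspase-3, caspase-8 and caspase-9, with β-actin as loading control.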

SK-BR-3 = test: Cytotoxicity against human SK-BR-3 cells assessed as cell viability after 48 hrs by MTT assay; assay type: functional, cell-based; conditions: SK-BR-3, 48 h; outline: as §1
[3] = Cytotoxicity against human RPMI 1788 cells assessed as cell viability after 48 hrs by MTT assay; assay type: cell-based; conditions: RPMI-1788, 48 h; outline: as §1
HL-60 [4] = test: Induction of apoptosis in human HL60 cells assessed as late apoptotic cells at 30 uM after 8 hrs using annexin-V FITC and PI staining by flow cytometry; assay type: functional; outline: as §2
HL-60 [5] = test: Induction of apoptosis in human HL60 cells assessed as increase in cleaved caspase-9 level at 30 uM after 24 hrs by Western blot analysis; assay type: functional, cell-based; outline: as §3
HL-60 [6] = test: Induction of apoptosis in human HL60 cells assessed as decrease in procaspase-3 level at 30 uM after 24 hrs by Western blot analysis; assay type: functional, cell-based; outline: as §3
HL-60 [7] = test: Induction of apoptosis in human HL60 cells assessed as decrease in procaspase-8 level at 30 uM after 24 hrs by Western blot analysis; assay type: functional, cell-based; outline: as §3
HL-60 [8] = test: Selectivity index, ratio of IC50 for human RPMI 1788 cells to IC50 for human HL60 cells; assay type: functional
HL-60 [9] = test: Induction of apoptosis in human HL60 cells assessed as increase in cleaved caspase-8 level at 30 uM after 24 hrs by Western blot analysis; assay type: functional, cell-based; outline: as §3
HL-60 [10] = test: Induction of apoptosis in human HL60 cells assessed as viable cells at 30 uM after 8 hrs using annexin-V FITC and PI staining by flow cytometry; assay type: functional; conditions: HL-60, 8 h, read-out: Activity; outline: as §2
[11] = Cytotoxicity against human AZ-521 cells assessed as cell viability after 48 hrs by MTT assay; assay type: functional, cell-based; conditions: AZ-521, 48 h; outline: as §1
HL-60 [12] = test: Cytotoxicity against human HL60 cells assessed as cell viability after 48 hrs by MTT assay; assay type: functional, cell-based; conditions: HL-60, 48 h; outline: as §1
HL-60 [13] = test: Induction of apoptosis in human HL60 cells assessed as early apoptotic cells at 30 uM after 8 hrs using annexin-V FITC and PI staining by flow cytometry; assay type: functional; outline: as §2
HL-60 [14] = test: Induction of apoptosis in human HL60 cells assessed as non-viable cells at 30 uM after 8 hrs using annexin-V FITC and PI staining by flow cytometry; assay type: functional; outline: as §2
HL-60 [15] = test: Induction of apoptosis in human HL60 cells assessed as early apoptotic cells at 30 uM after 24 hrs using annexin-V FITC and PI staining by flow cytometry; assay type: functional; outline: as §2
HL-60 [16] = test: Induction of apoptosis in human HL60 cells assessed as decrease in procaspase-9 level at 30 uM after 24 hrs by Western blot analysis; assay type: functional, cell-based; outline: as §3
[17] = Cytotoxicity against human CRL1579 cells assessed as cell viability after 48 hrs by MTT assay; assay type: functional, cell-based; outline: as §1
HL-60 [18] = test: Induction of apoptosis in human HL60 cells assessed as late apoptotic cells at 30 uM after 24 hrs using annexin-V FITC and PI staining by flow cytometry; assay type: functional; outline: as §2
HL-60 [19] = test: Induction of apoptosis in human HL60 cells assessed as non-viable cells at 30 uM after 24 hrs using annexin-V FITC and PI staining by flow cytometry; assay type: functional; outline: as §2

Row | SMILES | IC50 (A549) [µM] | viability at 30 µM (HL-60 [1]) [%] | Activity (HL-60 [2]) | IC50 (SK-BR-3) [µM] | IC50 [3] [µM] | Activity (HL-60 [4]) [%] | Activity (HL-60 [5]) | Activity (HL-60 [6]) | Activity (HL-60 [7]) | Ratio IC50 (HL-60 [8]) | Activity (HL-60 [9]) | viability at 30 µM (HL-60 [10]) [%] | IC50 [11] [µM] | IC50 (HL-60 [12]) [µM] | Activity (HL-60 [13]) [%] | Activity (HL-60 [14]) [%] | Activity (HL-60 [15]) [%] | Activity (HL-60 [16]) | IC50 [17] [µM] | Activity (HL-60 [18]) [%] | further results
1 | CC1(C)C(=O)C=C[C@]2(C)[C@H]3CC[C@@]4(C)[C@H](c5ccoc5)OC(=O)[C@H]5O[C@]54[C@]3(C)[C@H](OC(=O)c3ccccc3)C[C@@H]12 | > 20 | 9.9 | Active | > 20 | 2 | 0.7 | Active | Active | Active | 0.69 | Active | 88.1 | > 20 | 2.9 | 10.5 | 0.7 | 41.4 | Active | > 20 | 45.7 | Activity (HL-60 [19]): 3%
2 | COC(=O)C[C@H]1[C@]2(C)C3=C(C)[C@H](c4ccoc4)C[C@H]3O[C@@H]2[C@@H]2OC[C@]3(C)C=CC(=O)[C@@]1(C)[C@@H]23 | 9.3 | 49.8 | Active | 1.7 | 2.7 | 11.8 | Active | Active | Active | 1 | Active | 73.7 | 2.4 | 2.7 | 10.9 | 3.5 | 18.7 | Active | 14.2 | 28.1 | Activity (HL-60 [19]): 3.4%
3 | CC1(C)C(=O)C=C[C@]2(C)[C@H]3CC[C@@]4(C)[C@H](c5ccoc5)C(=O)[C@H]5O[C@]54[C@]3(C)[C@H](OC(=O)c3ccccc3)C[C@@H]12 | > 20 | 28.2 | Active | > 20 | 16.1 | 3 | Active | Active | Active | 5.19 | Active | 56.9 | 8.4 | 3.1 | 38.7 | 1.4 | 51.8 | Active | > 20 | 15.5 | Activity (HL-60 [19]): 4.5%
4 | CC(=O)O[C@H]1C[C@@H](OC(C)=O)[C@@]2(C)CO[C@@H]3[C@@H](O)[C@@]4(C)C5=CC[C@@H](c6ccoc6)[C@]5(C)CC[C@@H]4[C@]1(C)[C@@H]32 | > 20 |  |  | > 20 |  |  |  |  |  |  |  |  | 14.8 | 15.3 |  |  |  |  | > 20 |  | 
5 | CC(=O)O[C@@H]1C[C@H]2C(C)(C)C(=O)C=C[C@]2(C)[C@H]2CC[C@]3(C)OC(=O)C=C3[C@@]21C | > 20 |  |  | > 20 |  |  |  |  |  |  |  |  | > 20 | > 20 |  |  |  |  | > 20 |  | 
